Measurements: paper PMC6289288 (Journal of hazardous materials, 2018)
Read-outs that look alike come from different tables or passages of the source.

What was measured:
Aliivibrio fischeri = assay: Microtox acute toxicity assay; type: cell-based; settings: n=3, mean ± SD
Method in brief: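 Aliivibrio fischeri bioluminescence assay, run in triplicate. A 2 mM stock was osmotically adjusted and then 1:1 serially diluted in Microtox diluent to 9 concentrations (3.5–889 μM). Diluent alone served as the toxicant-free control. Light output was read before mixing with bacteria and again at 5, 15 and 30 min. EC50 is the concentration halving bioluminescence relative to the control at each time point.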

[1] = system: H1299, a human lung cell line; assay: xCELLigence Real-Time Cell Analysis; type: cell-based; settings: read-out: xCELLigence IC50 72 h; H1299, 72 h, n=3, mean ± SD
[2] = Measured at pH 8; ref Palos Pacheco et al. [25]; cited from earlier work
[3] = system: Zebrafish (Danio rerio) embryos; assay: Zebrafish embryo developmental toxicity assay; type: in vivo; settings: for Zebrafish mortality: 120 hpf
Method in brief: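 Embryos with intact chorions were exposed from 6 to 120 hpf in embryo medium to 0.064–640 μM test compound. All wells contained 0.64% DMSO, and there were 32 embryos per concentration and control. Plates were kept at 28 °C in the dark. At 24 hpf, mortality, developmental delay, spontaneous movement and notochord were scored. At 120 hpf, mortality, edemas, morphological abnormalities, circulation, swim bladder and touch response were scored.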

[4] = system: H1299, a human lung cell line; assay: MTS cytotoxicity assay; type: cell-based; settings: read-out: MTS IC50 72 h; H1299, 72 h, mean ± SD, n = 2–7
[5] = laboratory settings; cited from earlier work
[6] = read-out: Microtox EC50 5 min, 5 min exposure
[7] = read-out: Microtox EC50 15 min, 15 min exposure
[8] = read-out: Microtox EC50 30 min, 30 min exposure

Compound	EC50 (Aliivibrio fischeri; [6])	EC50 (Aliivibrio fischeri; [7])	EC50 (Aliivibrio fischeri; [8])	IC50 [1]	Area [2]	CMC [2]	Minimum Surface Tension [2]	Zebrafish mortality ([3]; 640 μM, n = 32, exposure from 6 to 120 hpf)	Developmental effects (22 developmental endpoints) ([3]; 0.064–640 μM, 24 and 120 hpf)	IC50 [4]	Zebrafish mortality ([3]; 6.4 μM, n = 32)	Biodegradability [5]
CCCCCCCC(CC(=O)O)OC(=O)CC(CCCCCCC)O[C@@H]1O[C@@H](C)[C@H](O)[C@@H](O)[C@H]1O (stereo partly drawn) [Rha-C10-C10 (R,R), rhamnosyl-β-hydroxydecanoyl-β-hydroxydecanoate]	78.7 ± 4 µM	53.8 ± 3.3 µM	47.3 ± 1.2 µM	122 ± 9.1 µM	119 ± 10 Å^2 molecule^−1	270 ± 77 µM	28.1 ± 0.2 mN m^−1	not associated with mortality	no developmental effects	129.7 ± 1.1 µM	–	–
CCCCCCCC(CC(=O)O)OC(=O)CC(CCCCCCC)O[C@@H]1O[C@@H](C)[C@H](O)[C@@H](O)[C@H]1O (stereo partly drawn) [Rha-C10-C10 (S,R), rhamnosyl-β-hydroxydecanoyl-β-hydroxydecanoate]	61.9 ± 4.7 µM	39.6 ± 2.9 µM	36.6 ± 2.9 µM	111 ± 6.2 µM	105 ± 4 Å^2 molecule^−1	180 ± 24 µM	28.5 ± 0.2 mN m^−1	–	–	103 ± 31.9 µM	–	–
CCCCCCCC(CC(=O)O)OC(=O)CC(CCCCCCC)O[C@@H]1O[C@@H](C)[C@H](O)[C@@H](O)[C@H]1O (stereo partly drawn) [Rha-C10-C10 (S,S), rhamnosyl-β-hydroxydecanoyl-β-hydroxydecanoate]	64.3 ± 8.5 µM	42.6 ± 4.4 µM	38.8 ± 3.7 µM	108 ± 5.3 µM	94 ± 8 Å^2 molecule^−1	201 ± 51 µM	29.5 ± 0.2 mN m^−1	–	–	125 ± 18.6 µM	19%	–
CCCCC(CC)COC(=O)CC(C(=O)OCC(CC)CCCC)S(=O)(=O)O (stereo not shown) [bis-(2-ethylhexyl) sulfosuccinate (DOSS), bis-(2-ethylhexyl) sulfosuccinate]	–	–	–	–	–	–	–	–	–	–	–	biodegradable
